Source: ChEMBL document CHEMBL1137559, “Rational design of 5'-thiourea-substituted alpha-thymidine analogues as thymidine monophosphate kinase inhibitors capable of inhibiting mycobacterial growth” (J Med Chem, 2007)
≈ marks a conversion by molar mass, not a printed value.

System: Mycobacterium tuberculosis variant bovis
Test: Growth inhibition of Mycobacterium bovis BCG 1173P2
Type: functional, Mycobacterium bovis BCG str. Pasteur 1173P2
Method in brief: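 Broth microdilution in 7H9 Middlebrook medium with 0.2% glycerol, 0.5% Tween 80 and OADC. Uses two-fold serial dilutions and about 10^5 bacteria/ml, incubated at 37 °C. Resazurin 0.01% was added at day 8 and incubated overnight, then read as OD 570 minus 630 nm. MIC was taken as the lowest concentration preventing the blue-to-pink change.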

Row | Structure (SMILES) | MIC99 [µg/mL] | MIC50 [µg/mL]
1 | Cc1cn([C@@H]2C[C@H](O)[C@@H](CNC(=S)Nc3ccc(Cl)c(Cl)c3)O2)c(=O)[nH]c1=O | 25 (≈ 56.1 µM) | 
2 | Cc1cn([C@@H]2CC[C@@H](CNC(=S)Nc3ccc(Cl)c(C(F)(F)F)c3)O2)c(=O)[nH]c1=O | 40 (≈ 86.4 µM) | 
3 | Cc1cn([C@@H]2C[C@H](O)[C@@H](CNC(=O)Nc3ccc(Cl)c(Cl)c3)O2)c(=O)[nH]c1=O |  | 40 (≈ 93.2 µM)
4 | Cc1cn([C@@H]2C[C@H](O)[C@@H](CNC(=O)Nc3ccc(Cl)c(C(F)(F)F)c3)O2)c(=O)[nH]c1=O |  | 40 (≈ 86.4 µM)
5 | Cc1cn([C@@H]2C[C@H](O)[C@@H](CNC(=S)Nc3ccc(Cl)c(C(F)(F)F)c3)O2)c(=O)[nH]c1=O | 20 (≈ 41.8 µM) | 
6 | Cc1cn([C@@H]2C[C@H](O)[C@@H](CNC(=S)NCc3ccc(Cl)c(C(F)(F)F)c3)O2)c(=O)[nH]c1=O | 40 (≈ 81.2 µM) | 
7 | Cc1cn([C@@H]2C=C[C@@H](CNC(=S)Nc3ccc(Cl)c(C(F)(F)F)c3)O2)c(=O)[nH]c1=O | 100 (≈ 217 µM) | 
8 | Cc1cn([C@@H]2C[C@H](O)[C@@H](CNC(=S)NCCc3ccc(Cl)c(Cl)c3)O2)c(=O)[nH]c1=O | 50 (≈ 106 µM) | 
9 | Cc1cn([C@@H]2C[C@H](O)[C@@H](CNC(=S)Nc3ccc4c(c3)C(=O)OC43c4ccc(O)cc4Oc4cc(O)ccc43)O2)c(=O)[nH]c1=O | > 150 | 
10 | Cc1cn([C@@H]2C[C@H](O)[C@@H](CN)O2)c(=O)[nH]c1=O | > 40 | 
